According to ChEMBL document CHEMBL1255475, “Mutant prevention concentrations of four carbapenems against gram-negative rods” (2010):

Key:
Format in all cases: functional
Escherichia coli [1] = experiment: Antibacterial activity against beta-lactamase-positive ESBL-negative Escherichia coli E430 assessed as mutant prevention concentration after overnight incubation
Summary of the method: (§1)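 Overnight growth on blood trypticase soy agar (35°C, air) was resuspended in 0.9% saline and counted on drug-free Mueller-Hinton agar. […] Colonies were retested by agar dilution to confirm mutants. MPC was the lowest concentration preventing resistant-mutant growth.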

Pseudomonas aeruginosa [2] = experiment: Antibacterial activity against Pseudomonas aeruginosa P363 assessed as mutant prevention concentration after overnight incubation
Escherichia coli [3] = experiment: Antibacterial activity against beta-lactamase-positive ESBL-positive Escherichia coli E456 assessed as mutant prevention concentration after overnight incubation; summary of the method: as §1
Acinetobacter baumannii [4] = experiment: Antibacterial activity against Acinetobacter baumannii A928 assessed as mutant prevention concentration after overnight incubation
Klebsiella pneumoniae [5] = experiment: Antibacterial activity against beta-lactamase-positive ESBL-positive Klebsiella pneumoniae E475 assessed as mutant prevention concentration after overnight incubation; summary of the method: as §1
Escherichia coli [6] = experiment: Antibacterial activity against beta-lactamase-positive ESBL-negative Escherichia coli E412 assessed as mutant prevention concentration after overnight incubation; summary of the method: as §1
Klebsiella pneumoniae [7] = experiment: Antibacterial activity against beta-lactamase-positive ESBL-negative Klebsiella pneumoniae E507 assessed as mutant prevention concentration after overnight incubation; summary of the method: as §1
Klebsiella pneumoniae [8] = experiment: Antibacterial activity against beta-lactamase-positive ESBL-negative Klebsiella pneumoniae E479 assessed as mutant prevention concentration after overnight incubation; summary of the method: as §1
Klebsiella pneumoniae [9] = experiment: Antibacterial activity against beta-lactamase-negative Klebsiella pneumoniae E420 assessed as mutant prevention concentration after overnight incubation; summary of the method: as §1
Acinetobacter baumannii [10] = experiment: Antibacterial activity against Acinetobacter baumannii A891 assessed as mutant prevention concentration after overnight incubation
Pseudomonas aeruginosa [11] = experiment: Antibacterial activity against Pseudomonas aeruginosa P369 assessed as mutant prevention concentration after overnight incubation
Escherichia coli [12] = experiment: Antibacterial activity against beta-lactamase-positive ESBL-negative Escherichia coli E437 assessed as mutant prevention concentration after overnight incubation; summary of the method: as §1
Klebsiella pneumoniae [13] = experiment: Antibacterial activity against beta-lactamase-positive ESBL-negative Klebsiella pneumoniae E509 assessed as mutant prevention concentration after overnight incubation; summary of the method: as §1
Klebsiella pneumoniae [14] = experiment: Antibacterial activity against beta-lactamase-negative Klebsiella pneumoniae E361 assessed as mutant prevention concentration after overnight incubation
Pseudomonas aeruginosa [15] = experiment: Antibacterial activity against Pseudomonas aeruginosa P319 assessed as mutant prevention concentration after overnight incubation
Acinetobacter baumannii [16] = experiment: Antibacterial activity against Acinetobacter baumannii A912 assessed as mutant prevention concentration after overnight incubation
Escherichia coli [17] = experiment: Antibacterial activity against beta-lactamase-negative Escherichia coli E344 assessed as mutant prevention concentration after overnight incubation
Escherichia coli [18] = experiment: Antibacterial activity against beta-lactamase-positive ESBL-positive Escherichia coli E446 assessed as mutant prevention concentration after overnight incubation; summary of the method: as §1
Escherichia coli [19] = experiment: Antibacterial activity against beta-lactamase-positive ESBL-positive Escherichia coli E450 assessed as mutant prevention concentration after overnight incubation; summary of the method: as §1
Acinetobacter baumannii [20] = experiment: Antibacterial activity against Acinetobacter baumannii A890 assessed as mutant prevention concentration after overnight incubation
Acinetobacter baumannii [21] = experiment: Antibacterial activity against Acinetobacter baumannii A901 assessed as mutant prevention concentration after overnight incubation
Pseudomonas aeruginosa [22] = experiment: Antibacterial activity against Pseudomonas aeruginosa P373 assessed as mutant prevention concentration after overnight incubation
Pseudomonas aeruginosa [23] = experiment: Antibacterial activity against Pseudomonas aeruginosa P356 assessed as mutant prevention concentration after overnight incubation
Pseudomonas aeruginosa [24] = experiment: Antibacterial activity against Pseudomonas aeruginosa P335 assessed as mutant prevention concentration after overnight incubation
Escherichia coli [25] = experiment: Antibacterial activity against beta-lactamase-positive ESBL-positive Escherichia coli E465 incubated up to 7 days by agar dilution method; settings: E465, 168 h
Summary of the method: (§2)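 MIC by CLSI agar dilution, with quality-control strains in each run. Beta-lactamase status was set by 30 μg cefazolin Kirby-Bauer disk diffusion. ESBL status was set by cefotaxime and ceftazidime disks (30 μg) with and without clavulanic acid (10 μg).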

Klebsiella pneumoniae [26] = experiment: Antibacterial activity against beta-lactamase-negative Klebsiella pneumoniae E419 incubated up to 7 days by agar dilution method; settings: E419, 168 h
Escherichia coli [27] = experiment: Antibacterial activity against beta-lactamase-negative Escherichia coli E424 […] by agar dilution method
Escherichia coli [28] = experiment: Antibacterial activity against beta-lactamase-negative Escherichia coli E350 […] by agar dilution method
Escherichia coli [29] = experiment: Antibacterial activity against beta-lactamase-positive ESBL-positive Escherichia coli E450 incubated up to 7 days by agar dilution method; settings: E450, 168 h; summary of the method: as §2
Klebsiella pneumoniae [30] = experiment: Antibacterial activity against beta-lactamase-negative Klebsiella pneumoniae E420 incubated up to 7 days by agar dilution method; settings: E420, 168 h; summary of the method: as §2
Klebsiella pneumoniae [31] = experiment: Antibacterial activity against beta-lactamase-positive ESBL-negative Klebsiella pneumoniae E479 incubated up to 7 days by agar dilution method; settings: E479, 168 h
Summary of the method: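 MPC determination: overnight cultures on blood trypticase soy agar at 35°C in air were resuspended in 0.9% saline, and CFU were counted on drug-free Mueller-Hinton agar. […] Growth was retested by agar dilution to confirm mutants. MPC was the lowest concentration preventing resistant-mutant growth.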

Klebsiella pneumoniae [32] = experiment: Antibacterial activity against beta-lactamase-positive ESBL-positive Klebsiella pneumoniae E478 incubated up to 7 days by agar dilution method; settings: E478, 168 h
Klebsiella pneumoniae [33] = experiment: Antibacterial activity against beta-lactamase-negative Klebsiella pneumoniae E417 incubated up to 7 days by agar dilution method; settings: E417, 168 h; summary of the method: as §2
Escherichia coli [34] = experiment: Antibacterial activity against beta-lactamase-negative Escherichia coli E409 […] by agar dilution method
Klebsiella pneumoniae [35] = experiment: Antibacterial activity against beta-lactamase-positive ESBL-negative Klebsiella pneumoniae E474 incubated up to 7 days by agar dilution method; settings: E474, 168 h
Klebsiella pneumoniae [36] = experiment: Antibacterial activity against beta-lactamase-positive ESBL-negative Klebsiella pneumoniae E473 incubated up to 7 days by agar dilution method; settings: E473, 168 h
Klebsiella pneumoniae [37] = experiment: Antibacterial activity against beta-lactamase-negative Klebsiella pneumoniae E357 incubated up to 7 days by agar dilution method; settings: E357, 168 h
Escherichia coli [38] = experiment: Antibacterial activity against beta-lactamase-positive ESBL-positive Escherichia coli E456 incubated up to 7 days by agar dilution method; settings: E456, 168 h; summary of the method: as §2
Klebsiella pneumoniae [39] = experiment: Antibacterial activity against beta-lactamase-negative Klebsiella pneumoniae E358 incubated up to 7 days by agar dilution method; settings: E358, 168 h
Klebsiella pneumoniae [40] = experiment: Antibacterial activity against beta-lactamase-positive ESBL-positive Klebsiella pneumoniae E476 incubated up to 7 days by agar dilution method; settings: E476, 168 h
Klebsiella pneumoniae [41] = experiment: Antibacterial activity against beta-lactamase-negative Klebsiella pneumoniae E359 incubated up to 7 days by agar dilution method; settings: E359, 168 h
Escherichia coli [42] = experiment: Antibacterial activity against beta-lactamase-positive ESBL-positive Escherichia coli E460 incubated up to 7 days by agar dilution method; settings: E460, 168 h; summary of the method: as §2
Escherichia coli [43] = experiment: Antibacterial activity against beta-lactamase-positive ESBL-positive Escherichia coli E458 incubated up to 7 days by agar dilution method; settings: E458, 168 h; summary of the method: as §2
Klebsiella pneumoniae [44] = experiment: Antibacterial activity against beta-lactamase-positive ESBL-negative Klebsiella pneumoniae E480 incubated up to 7 days by agar dilution method; settings: E480, 168 h

C[C@@H](O)[C@H]1C(=O)N2C(C(=O)O)=C(SCCNC=N)C[C@H]12 [IMIPENEM ANHYDROUS]
>32 µg/mL: MPC (Klebsiella pneumoniae [13]) | MPC (Pseudomonas aeruginosa [23])
64 µg/mL: MPC (Klebsiella pneumoniae [7])
8 µg/mL: MPC (Acinetobacter baumannii [21])
16 µg/mL: MPC (Klebsiella pneumoniae [5])
0.5 µg/mL: MPC (Escherichia coli [17]) | MPC (Escherichia coli [19])
4 µg/mL: MPC (Acinetobacter baumannii [16])
0.25 µg/mL: MPC (Klebsiella pneumoniae [9])
2 µg/mL: MPC (Escherichia coli [1]) | MPC (Escherichia coli [18])
32 µg/mL: MPC (Pseudomonas aeruginosa [2]) | MPC (Klebsiella pneumoniae [8]) | MPC (Pseudomonas aeruginosa [11]) | MPC (Pseudomonas aeruginosa [15]) | MPC (Pseudomonas aeruginosa [22]) | MPC (Pseudomonas aeruginosa [24])
1 µg/mL: MPC (Escherichia coli [3]) | MPC (Acinetobacter baumannii [4]) | MPC (Escherichia coli [6]) | MPC (Acinetobacter baumannii [10]) | MPC (Escherichia coli [12]) | MPC (Klebsiella pneumoniae [14]) | MPC (Acinetobacter baumannii [20])

C[C@@H](O)[C@H]1C(=O)N2C(C(=O)O)=C(S[C@@H]3CN[C@H](CNS(N)(=O)=O)C3)[C@H](C)[C@H]12 [DORIPENEM]
>64 µg/mL: MPC (Klebsiella pneumoniae [7]) | MPC (Klebsiella pneumoniae [8]) | MPC (Klebsiella pneumoniae [13])
1 µg/mL: MPC (Acinetobacter baumannii [4]) | MPC (Acinetobacter baumannii [20])
2 µg/mL: MPC (Acinetobacter baumannii [10]) | MPC (Pseudomonas aeruginosa [11]) | MIC (Klebsiella pneumoniae [32]) | MIC (Klebsiella pneumoniae [35]) | MIC (Klebsiella pneumoniae [36]) | MIC (Klebsiella pneumoniae [40]) | MIC (Klebsiella pneumoniae [44])
8 µg/mL: MPC (Pseudomonas aeruginosa [15]) | MPC (Acinetobacter baumannii [16]) | MPC (Acinetobacter baumannii [21])
0.06 µg/mL: MPC (Klebsiella pneumoniae [9]) | MIC (Escherichia coli [28]) | MIC (Klebsiella pneumoniae [30]) | MIC (Klebsiella pneumoniae [33]) | MPC (Escherichia coli [17]) | MIC (Klebsiella pneumoniae [37]) | MIC (Klebsiella pneumoniae [39]) | MIC (Klebsiella pneumoniae [41])
16 µg/mL: MPC (Klebsiella pneumoniae [5]) | MPC (Pseudomonas aeruginosa [24])
4 µg/mL: MPC (Pseudomonas aeruginosa [2]) | MIC (Klebsiella pneumoniae [31])
>4 µg/mL: MPC (Pseudomonas aeruginosa [22]) | MPC (Pseudomonas aeruginosa [23])
0.25 µg/mL: MPC (Escherichia coli [3])
0.125 µg/mL: MPC (Escherichia coli [1]) | MPC (Escherichia coli [6]) | MIC (Klebsiella pneumoniae [26]) | MPC (Escherichia coli [12]) | MPC (Klebsiella pneumoniae [14]) | MPC (Escherichia coli [18]) | MPC (Escherichia coli [19])
0.03 µg/mL: MIC (Escherichia coli [25]) | MIC (Escherichia coli [27]) | MIC (Escherichia coli [29]) | MIC (Escherichia coli [34]) | MIC (Escherichia coli [38]) | MIC (Escherichia coli [42]) | MIC (Escherichia coli [43])
